Reference: publication PMC8109618 (Bioorganic & medicinal chemistry, 2020)

Assays:
hFXIa–DEGR = hFXIa–DEGR (Homo sapiens, UniProt P03951); test: Fluorescence titration of active site dansylated hFXIa; format: binding
hFXIa [1] = target: T1, hFXIa (Homo sapiens, UniProt P03951); test: Direct inhibition of hFXIa, chromogenic substrate; format: biochemical; conditions: for selectivity for hFXIa over FXa and trypsin: based on inhibition at >200 μM
hFXIa [2] = target: T1, hFXIa; format: biochemical
Procedure, shortened: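 Human plasma FXIa. The initial rate of S-2366 ([…]) hydrolysis was taken from the linear A405 rise, with under 10% substrate consumed. S-2366 was varied from 0.03 to 2 mM at a fixed test compound concentration. Buffer was 50 mM Tris-HCl pH 7.4 with 150 mM NaCl, 0.1% PEG8000 and 0.02% Tween80, at 37 °C. KM and VMAX came from a nonlinear hyperbolic Michaelis–Menten fit.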

hFXIa [3] = target: T1, hFXIa; test: Analytical ultracentrifugation of hFXIa–inhibitor complex; conditions: 100 μM inhibitor, 20 °C; dimeric form, same as hFXIa alone
FXa = FXa (Homo sapiens, UniProt P00742); test: Direct inhibition of FXa, chromogenic substrate; format: biochemical; conditions: not shown
FXa, sequence (P00742 235-488 limits assumed): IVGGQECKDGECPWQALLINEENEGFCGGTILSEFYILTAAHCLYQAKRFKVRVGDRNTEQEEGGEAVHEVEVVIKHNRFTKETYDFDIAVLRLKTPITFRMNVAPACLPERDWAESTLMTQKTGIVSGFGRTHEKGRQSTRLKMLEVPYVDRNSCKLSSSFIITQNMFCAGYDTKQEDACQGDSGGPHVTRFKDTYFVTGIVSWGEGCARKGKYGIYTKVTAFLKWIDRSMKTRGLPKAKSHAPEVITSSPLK
FXa, sequence (P00742 41-179 partner limits assumed): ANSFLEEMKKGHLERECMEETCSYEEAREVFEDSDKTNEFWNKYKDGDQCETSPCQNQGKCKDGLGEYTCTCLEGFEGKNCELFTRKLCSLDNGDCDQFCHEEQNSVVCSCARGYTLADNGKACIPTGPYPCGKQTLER
Procedure, shortened: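 Human plasma FXa was held as stock in 20 mM Tris-HCl, pH 7.4, 100 mM NaCl, 2.5 mM CaCl2, 0.1% PEG8000, 0.02% Tween80. […] Percent inhibition came from the ratio of proteolytic activity with versus without test compound.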

trypsin = target: T2, trypsin (Bos taurus, UniProt P00760); test: Direct inhibition of trypsin, chromogenic substrate; format: biochemical, bovine; conditions: not shown
T2 sequence (P00760 24-246): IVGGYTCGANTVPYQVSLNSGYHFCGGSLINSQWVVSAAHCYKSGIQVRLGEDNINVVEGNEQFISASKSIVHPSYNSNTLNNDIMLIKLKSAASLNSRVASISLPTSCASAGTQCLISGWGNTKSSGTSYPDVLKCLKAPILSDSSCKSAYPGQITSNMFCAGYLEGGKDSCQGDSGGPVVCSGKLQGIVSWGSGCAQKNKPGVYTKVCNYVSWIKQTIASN
Procedure, shortened: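 Bovine trypsin was held as stock in 50 mM Tris-HCl, pH 7.4, 150 mM NaCl, 0.1% PEG8000, 0.02% Tween80. The assay used 2.5 ng/ml enzyme with 80 μM S-2222 (in-well) at 37 °C, pH 7.4. Percent inhibition was calculated from the ratio of activity with versus without test compound.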

T1 sequence (P03951 388-625 limits assumed): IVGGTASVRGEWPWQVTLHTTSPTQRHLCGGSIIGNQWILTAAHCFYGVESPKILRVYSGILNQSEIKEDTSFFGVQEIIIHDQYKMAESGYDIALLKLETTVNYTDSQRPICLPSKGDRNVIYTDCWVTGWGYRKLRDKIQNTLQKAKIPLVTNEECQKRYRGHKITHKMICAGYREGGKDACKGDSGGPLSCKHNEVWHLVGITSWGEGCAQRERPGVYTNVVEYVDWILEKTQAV
T1 sequence (P03951 19-387 partner limits assumed): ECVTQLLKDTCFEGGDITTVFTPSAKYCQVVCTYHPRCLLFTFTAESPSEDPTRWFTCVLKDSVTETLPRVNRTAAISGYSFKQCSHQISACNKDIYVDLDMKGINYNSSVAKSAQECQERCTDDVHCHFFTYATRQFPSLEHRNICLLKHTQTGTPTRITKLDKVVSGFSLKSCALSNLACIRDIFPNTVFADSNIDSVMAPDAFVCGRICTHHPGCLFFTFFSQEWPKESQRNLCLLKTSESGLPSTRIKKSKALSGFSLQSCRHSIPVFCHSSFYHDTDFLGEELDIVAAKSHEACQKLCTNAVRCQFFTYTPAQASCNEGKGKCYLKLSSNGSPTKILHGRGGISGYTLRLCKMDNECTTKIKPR
hFXIa–DEGR, sequence (P03951 388-625 limits assumed): as the sequence (P03951 388-625 limits assumed) above
hFXIa–DEGR, sequence (P03951 19-387 partner limits assumed): as the sequence (P03951 19-387 partner limits assumed) above

Row | Compound | selectivity for hFXIa over FXa and trypsin (hFXIa [1]) | concentration at which FXa is inhibited (FXa) | concentration at which trypsin is inhibited (trypsin) | further results
1 | O=c1[nH]c(-c2ccc(OS(=O)(=O)[O-])cc2)nc2ccccc12.[Na+] [Inhibitor 2S] | – | – | – | fold higher KD than the next compound (hFXIa–DEGR; 2S vs 18S, 18S vs 19S): ~ 3.2 fold
2 | O=c1c2ccccc2nc(-c2ccc(OS(=O)(=O)[O-])cc2)n1CCCCCn1c(-c2ccc(OS(=O)(=O)[O-])cc2)nc2ccccc2c1=O.[Na+].[Na+] [Inhibitor 11S] | – | – | – | increase in potency as compared to the monomeric fragment (hFXIa [1]; IC50 ratio vs monomer 2S): ~ 7 fold
3 | O=c1c2ccccc2nc(-c2ccc(OS(=O)(=O)[O-])cc2)n1CCCCCCCCCn1c(-c2ccc(OS(=O)(=O)[O-])cc2)nc2ccccc2c1=O.[Na+].[Na+] [Inhibitor 19S] | – | – | – | n (Hill coefficient) (hFXIa–DEGR; 250 nM FXIa–DEGR, pH 7.4, 37 °C): 5.0±0.4; mechanism of inhibition (hFXIa [2]; KM invariant, VMAX decreased): non-competitive; VMAX (hFXIa [2]; at 120 μM inhibitor, pH 7.4, 37 °C): 9.7±0.37 mAU/min; sedimentation coefficient s of hFXIa–inhibitor complex (hFXIa [3]): 6.6 S
4 | O=c1c2ccccc2nc(-c2ccc(OS(=O)(=O)[O-])cc2)n1CCCCCCCCCCn1c(-c2ccc(OS(=O)(=O)[O-])cc2)nc2ccccc2c1=O.[Na+].[Na+] [Inhibitor 20S] | > 25 fold | > 200 µM | > 200 µM | –
5 | O=c1c2ccccc2nc(-c2ccc(OS(=O)(=O)[O-])cc2)n1CCCCCCCCCCCn1c(-c2ccc(OS(=O)(=O)[O-])cc2)nc2ccccc2c1=O.[Na+].[Na+] [Inhibitor 21S] | > 25 fold | > 200 µM | > 200 µM | –
